ChEMBL document CHEMBL2010803, “Novel NSAID 1-acyl-4-cycloalkyl/arylsemicarbazides and 1-acyl-5-benzyloxy/hydroxy carbamoylcarbazides as potential anticancer agents and antioxidants” (Eur J Med Chem, 2012)
Calls of active or inactive are those of the source. The rule behind the calls is not given here.

How the values were obtained:
[1] = test system: Human immunodeficiency virus 2; assay: Antiviral activity against HIV2 ROD infected in human CEM cells assessed as inhibition of virus-induced CEM giant cell formation at 0.32 to 100 uM after 4 days; format: functional, organism-based; conditions: ISOLATE ROD, CCRF-CEM
Method in brief: (§1)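 CEM cells (~3 × 10^5 cells/cm³) exposed to 100 CCID50/ml of virus and seeded into wells holding compound dilutions. Incubated 4 days at 37 °C, then giant cell formation examined microscopically.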

Glycine max = assay: Inhibition of soybean LOX assessed as conversion of sodium linoleate to 13- hydroperoxylinoleic acid at 100 uM
[2] = test system: Mammalian orthoreovirus 1; assay: Antiviral activity against Reovirus-1 infected in african green monkey Vero cells assessed as inhibition of virus-induced cytopathic effect at 0.32 to 100 uM; format: functional, organism-based
Method in brief: (§2)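 Confluent cell cultures were infected with 100 CCID50 of virus in the presence of test compound at 100, 40, 8, 1.6 and 0.32 μM. Cytopathic effect was scored once it was complete in untreated infected controls.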

[3] = test system: Vesicular stomatitis virus; assay: Antiviral activity against Vesicular stomatitis virus infected in human cervix carcinoma cells assessed as inhibition of virus-induced cytopathic effect at 0.32 to 100 uM; format: functional, organism-based
Method in brief: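 Confluent human cervix carcinoma (HeLa) cultures received 100 CCID50 of VSV together with the compound at 100, 40, 8, 1.6 or 0.32 μM. Cytopathicity was read at the point of full CPE in infected, untreated control wells.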

[4] = test system: Vesicular stomatitis virus; assay: Antiviral activity against VSV infected in human lung fibroblast assessed as inhibition of virus-induced cytopathic effect at 0.32 to 100 uM; format: functional, organism-based
[5] = test system: Respiratory syncytial virus; assay: Antiviral activity against RSV infected in human cervix carcinoma cells assessed as inhibition of virus-induced cytopathic effect at 0.32 to 100 uM; format: functional, organism-based; method in brief: as §2
[6] = test system: Human immunodeficiency virus 1; assay: Antiviral activity against HIV1 3B infected in human CEM cells assessed as inhibition of virus-induced CEM giant cell formation at 0.32 to 100 uM after 4 days; format: functional, organism-based; conditions: CCRF-CEM; method in brief: as §1
CCRF-CEM = assay: Cytostatic activity against human CEM cells after 3 days by coulter counter analysis; format: functional, cell-based; conditions: 72 h
Method in brief: (§3)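 300,000–500,000 cells/ml mixed 1:1 with compound dilutions and incubated at 37 °C for 2 days (L1210) or 3 days (CEM, HeLa). Cell number counted with a Coulter counter; HeLa trypsinized before counting.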

L1210 [7] = assay: Cytostatic activity against mouse L1210 cells after 2 days by coulter counter analysis; format: functional, cell-based; conditions: L1210, 48 h; method in brief: as §3
Influenza A virus [8] = assay: Antiviral activity against Influenza A virus H1N1 infected in MDCK cells assessed as inhibition of virus-induced cytopathic effect at 0.32 to 100 uM; format: functional, organism-based
Method in brief: (§4)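 Confluent MDCK monolayers were infected in the presence of the compound at 100, 40, 8, 1.6 and 0.32 μM. Viral cytopathicity was scored once it was complete in untreated infected control cultures.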

HeLa [9] = assay: Selectivity ratio of IC50 for human HaCaT cells to IC50 for human HeLa cells
HaCaT [10] = assay: Cytostatic activity against human HaCaT cells after 72 hrs by MTT assay; format: ADME, cell-based
Method in brief: (§5)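 Monolayers in DMEM with 10% FBS, 2 mM L-glutamine and penicillin/streptomycin, 37 °C, 5% CO2. Seeded at 1–3 × 10^4 cells/ml, then compound added in tenfold dilutions (10⁻⁸–10⁻⁴ M) for 72 h. MTT read at 570 nm; percent growth taken against time-zero and untreated controls. IC50 by linear regression; quadruplicate, at least two experiments.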

Coxsackievirus B4 [11] = assay: Antiviral activity against Coxsackievirus B4 infected in african green monkey Vero cells assessed as inhibition of virus-induced cytopathic effect at 0.32 to 100 uM; format: functional, organism-based; method in brief: as §2
Influenza B virus = assay: Antiviral activity against Influenza B virus infected in MDCK cells assessed as inhibition of virus-induced cytopathic effect at 0.32 to 100 uM; format: functional, organism-based; method in brief: as §4
Coxsackievirus B4 [12] = assay: Antiviral activity against Coxsackievirus B4 infected in human cervix carcinoma cells assessed as inhibition of virus-induced cytopathic effect at 0.32 to 100 uM; format: functional, organism-based; method in brief: as §2
[13] = Inhibition of soybean LOX assessed as conversion of sodium linoleate to 13- hydroperoxylinoleic acid; design: species or system Glycine max
Feline coronavirus = assay: Antiviral activity against Feline coronavirus infected in feline CRFK cells assessed as inhibition of virus-induced cytopathic effect at 0.32 to 100 uM; format: functional, organism-based; method in brief: as §2
NCI-H460 [14] = assay: Cytostatic activity against human NCI-H460 cells after 72 hrs by MTT assay; format: functional, cell-based; conditions: NCI-H460, 72 h; method in brief: as §5
HeLa [15] = assay: Cytostatic activity against human HeLa cells after 3 days by coulter counter analysis; format: functional, cell-based; conditions: 72 h; method in brief: as §3
Human alphaherpesvirus 2 = assay: Antiviral activity against HSV2 G infected in human lung fibroblast assessed as inhibition of virus-induced cytopathic effect at 0.32 to 100 uM; format: functional, organism-based; conditions: strain G; method in brief: as §2
Punta Toro virus = assay: Antiviral activity against Punta Toro virus infected in african green monkey Vero cells assessed as inhibition of virus-induced cytopathic effect at 0.32 to 100 uM; format: functional, organism-based; method in brief: as §2
Human alphaherpesvirus 1 = assay: Antiviral activity against HSV1 KOS infected in human lung fibroblast assessed as inhibition of virus-induced cytopathic effect at 0.32 to 100 uM; format: functional, organism-based; method in brief: as §2
HaCaT [16] = assay: Selectivity ratio of IC50 for human HaCaT cells to IC50 for human HCT116 cells
[17] = test system: Radical scavenging activity; assay: Antioxidant activity assessed as DPPH free radical scavenging activity at 100 uM after 60 mins by spectrophotometric analysis; format: functional
Method in brief: (§6)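 0.05 mM DPPH in absolute ethanol mixed with an equal volume of compound in DMSO (final 100 μM). Shaken and left 20 or 60 min, then absorbance read at 517 nm and percent activity calculated. Three replicates, averaged.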

Influenza A virus [18] = assay: Antiviral activity against Influenza A virus H3N2 infected in MDCK cells assessed as inhibition of virus-induced cytopathic effect at 0.32 to 100 uM; format: functional, organism-based; method in brief: as §4
Human respirovirus 3 = assay: Antiviral activity against Parainfluenza virus 3 infected in african green monkey Vero cells assessed as inhibition of virus-induced cytopathic effect at 0.32 to 100 uM; format: functional, organism-based; method in brief: as §2
Felid alphaherpesvirus 1 = assay: Antiviral activity against Feline herpesvirus infected in feline CRFK cells assessed as inhibition of virus-induced cytopathic effect at 0.32 to 100 uM; format: functional, organism-based; method in brief: as §2
Vaccinia virus = assay: Antiviral activity against Vaccinia virus infected in human lung fibroblast assessed as inhibition of virus-induced cytopathic effect at 0.32 to 100 uM; format: functional, organism-based; conditions: Orthopoxvirus vaccinia
[19] = Antioxidant activity assessed as inhibition of AAPH-induced linoleic acid lipid peroxidation by measuring conjugated diene hydroperoxide level; format: functional; design: concentration or dose not given beside the values; conditions: dose or concentration not given here
Method in brief: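 Linoleic acid sodium salt (10 μL of 16 mM) in 0.05 M phosphate buffer pH 7.4 at 37 °C. Oxidation started under air with 50 μL of 40 mM AAPH. Conjugated diene hydroperoxide formation followed as absorbance rise at 234 nm; control contains the same DMSO level. At least triplicate.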

[20] = test system: Radical scavenging activity; assay: Antioxidant activity assessed as DPPH free radical scavenging activity at 100 uM after 20 mins by spectrophotometric analysis; format: functional; method in brief: as §6
NCI-H460 [21] = assay: Selectivity ratio of IC50 for human HaCaT cells to IC50 for human NCI-H460 cells
L1210 [22] = assay: Selectivity ratio of IC50 for human HaCaT cells to IC50 for mouse L1210 cells
HaCaT [23] = assay: Selectivity ratio of IC50 for human HaCaT cells to IC50 for human CEM cells
MCF7 [24] = assay: Selectivity ratio of IC50 for human HaCaT cells to IC50 for human MCF7 cells
Sindbis virus = assay: Antiviral activity against Sindbis virus infected in african green monkey Vero cells assessed as inhibition of virus-induced cytopathic effect at 0.32 to 100 uM; format: functional, organism-based; method in brief: as §2
MCF7 [25] = assay: Cytostatic activity against human MCF7 cells after 72 hrs by MTT assay; format: functional, cell-based; conditions: MCF7, 72 h; method in brief: as §5
HCT-116 = assay: Cytostatic activity against human HCT116 cells after 72 hrs by MTT assay; format: functional, cell-based; conditions: HCT-116, 72 h; method in brief: as §5

Compound	inhibition [1]	inhibition (Glycine max) [%]	inhibition [2]	inhibition [3]	inhibition [4]	inhibition [5]	inhibition [6]	IC50 (CCRF-CEM) [µM]	IC50 (L1210 [7]) [µM]	inhibition (Influenza A virus [8])	IC50 (HaCaT [10]) [µM]	inhibition (Coxsackievirus B4 [11])	inhibition (Influenza B virus)	inhibition (Coxsackievirus B4 [12])	inhibition (Feline coronavirus)	IC50 (NCI-H460 [14]) [µM]	inhibition (Human alphaherpesvirus 2)	inhibition (Punta Toro virus)	inhibition (Human alphaherpesvirus 1)	Activity [17] [%]	other results
CC(C(=O)NNC(=O)NC(c1ccccc1)c1ccccc1)c1cccc(Oc2ccccc2)c1 (centres undefined)	inactive	81	inactive	inactive	inactive	inactive	inactive	11	15	inactive	10	inactive	inactive	inactive	inactive	3	inactive	inactive	inactive	4	Ratio IC50 (HeLa [9]): 2; IC50 [13]: 60 µM; IC50 (HeLa [15]): 5.7 µM; Ratio IC50 (HaCaT [16]): 2; inhibition (Influenza A virus [18]): inactive; inhibition (Human respirovirus 3): inactive; inhibition (Felid alphaherpesvirus 1): inactive; inhibition (Vaccinia virus): inactive; inhibition [19]: 99%; Activity [20]: 2%; Ratio IC50 (NCI-H460 [21]): 2; Ratio IC50 (L1210 [22]): 2; Ratio IC50 (HaCaT [23]): 2; Ratio IC50 (MCF7 [24]): 2; inhibition (Sindbis virus): inactive; IC50 (MCF7 [25]): 7 µM; IC50 (HCT-116): 5 µM
CC(C(=O)NNC(=O)NCc1ccccc1)c1cccc(Oc2ccccc2)c1 (centres undefined)	inactive	68	inactive	inactive	inactive	inactive	inactive	72	63	inactive	46	inactive	inactive	inactive	inactive	19	inactive	inactive	inactive	24	IC50 [13]: 75 µM; inhibition (Influenza A virus [18]): inactive; inhibition (Human respirovirus 3): inactive; inhibition (Felid alphaherpesvirus 1): inactive; inhibition (Vaccinia virus): inactive; inhibition [19]: 11%; Activity [20]: 22%; inhibition (Sindbis virus): inactive; IC50 (MCF7 [25]): 17 µM; IC50 (HCT-116): 27 µM
CC(C(=O)NNC(=O)NC1CCCCC1)c1cccc(Oc2ccccc2)c1 (centres undefined)	inactive	13	inactive	inactive	inactive	inactive	inactive	53	35	inactive	19	inactive	inactive	inactive	inactive	24	inactive	inactive	inactive	22	IC50 (HeLa [15]): 48 µM; inhibition (Influenza A virus [18]): inactive; inhibition (Human respirovirus 3): inactive; inhibition (Felid alphaherpesvirus 1): inactive; inhibition (Vaccinia virus): inactive; inhibition [19]: 63%; Activity [20]: 19%; inhibition (Sindbis virus): inactive; IC50 (MCF7 [25]): 17 µM; IC50 (HCT-116): 22 µM
CC(C(=O)NNC(=O)NCCc1ccccc1)c1cccc(Cc2ccccc2)c1 (centres undefined)	inactive	17	inactive	inactive	inactive	inactive	inactive	29	31	inactive	16	inactive	inactive	inactive	inactive	22	inactive	inactive	inactive	15	IC50 (HeLa [15]): 58 µM; inhibition (Influenza A virus [18]): inactive; inhibition (Human respirovirus 3): inactive; inhibition (Felid alphaherpesvirus 1): inactive; inhibition (Vaccinia virus): inactive; inhibition [19]: 71%; Activity [20]: 8%; inhibition (Sindbis virus): inactive; IC50 (MCF7 [25]): 15 µM; IC50 (HCT-116): 20 µM
CC(C(=O)NNC(=O)NC(c1ccccc1)c1ccccc1)c1cccc(Cc2ccccc2)c1 (centres undefined)	inactive	96	inactive	inactive	inactive	inactive	inactive	15	19	inactive	11	inactive	inactive	inactive	inactive	4	inactive	inactive	inactive	9	Ratio IC50 (HeLa [9]): 2; IC50 [13]: 51.5 µM; IC50 (HeLa [15]): 5 µM; Ratio IC50 (HaCaT [16]): 2; inhibition (Influenza A virus [18]): inactive; inhibition (Human respirovirus 3): inactive; inhibition (Felid alphaherpesvirus 1): inactive; inhibition (Vaccinia virus): inactive; inhibition [19]: 88%; Activity [20]: 4%; Ratio IC50 (NCI-H460 [21]): 2; Ratio IC50 (L1210 [22]): 2; Ratio IC50 (HaCaT [23]): 2; Ratio IC50 (MCF7 [24]): 2; inhibition (Sindbis virus): inactive; IC50 (MCF7 [25]): 5 µM; IC50 (HCT-116): 8 µM
